System: HEK-293T
Assay: Multiplex assay against HEK293T
Type: toxicity, cell-based
Details: human
In short: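 Imaging took place on a CQ1 microscope at 37°C and 5% CO2 once compound had been added to live cells stained at seeding with Hoechst33342, BioTracker Green Microtubule Cytoskeleton Dye, MitoTracker Red and Annexin V Alexa Fluor 680. CellPathfinder machine-learning gating classed cells as Hoechst high-intensity objects or normal cells, classed normal cells as having healthy, pyknosed or fragmented nuclei, and classed pyknosed cells as mitotic or apoptotic. Tubulin, mitochondrial-mass and membrane-permeability phenotypes are per cents of the healthy-nucleus cells.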

[1] = 12 h, 1 µM, compound concentration 1 uM, replicate 1
[2] = 12 h, 1 µM, compound concentration 1 uM, replicate 2
[3] = 12 h, 10 µM, compound concentration 10 uM, replicate 1
[4] = 12 h, 10 µM, compound concentration 10 uM, replicate 2
[5] = 24 h, 1 µM, compound concentration 1 uM, replicate 1
[6] = 24 h, 1 µM, compound concentration 1 uM, replicate 2
[7] = 24 h, 10 µM, compound concentration 10 uM, replicate 1
[8] = 24 h, 10 µM, compound concentration 10 uM, replicate 2
[9] = 48 h, 1 µM, compound concentration 1 uM, replicate 1
[10] = 48 h, 1 µM, compound concentration 1 uM, replicate 2
[11] = 48 h, 10 µM, compound concentration 10 uM, replicate 1
[12] = 48 h, 10 µM, compound concentration 10 uM, replicate 2

`CCCOc1ccc2[nH]cc(C3=CCNCC3)c2n1.Cl` was tested, and the “Population Apoptotic (%)” value [1] was 32%, the “Population Fragmented Nuclei (%)” value [1] was 5% and the “Population Healthy Nuclei (%)” value [1] was 81%. The “Population Hoechst High Intensity Objects (%)” value [1] was 5%, the “Population Membrane Permeable-Phenotype (%)” value [1] was 0% and the “Population Mitochondria Different-Phenotype (%)” value [1] was 41%. The “Population Mitotic Cells (%)” value [1] was 68%, the “Population Normal (%)” value [1] was 94% and the “Population Pyknosed Nuclei (%)” value [1] was 12%. The “Population Tubulin-Different-Phenotype (%)” value [1] was 39%, the “Total Cell Count” value [1] was 416 and the “Population Apoptotic (%)” value [2] was 44%. The “Population Fragmented Nuclei (%)” value [2] was 6%, the “Population Healthy Nuclei (%)” value [2] was 82% and the “Population Hoechst High Intensity Objects (%)” value [2] was 4%. The “Population Mitochondria Different-Phenotype (%)” value [2] was 52%, the “Population Mitotic Cells (%)” value [2] was 55% and the “Population Normal (%)” value [2] was 95%. The “Population Pyknosed Nuclei (%)” value [2] was 10%, the “Population Tubulin-Different-Phenotype (%)” value [2] was 21% and the “Total Cell Count” value [2] was 344. The “Population Apoptotic (%)” value [3] was 43%, the “Population Fragmented Nuclei (%)” value [3] was 5% and the “Population Healthy Nuclei (%)” value [3] was 78%. For the same compound, the “Population Hoechst High Intensity Objects (%)” value [3] was 10%, the “Population Membrane Permeable-Phenotype (%)” value [3] was 0% and the “Population Mitochondria Different-Phenotype (%)” value [3] was 58%. For the same compound, the “Population Mitotic Cells (%)” value [3] was 56%, the “Population Normal (%)” value [3] was 89% and the “Population Pyknosed Nuclei (%)” value [3] was 15%. For the same compound, the “Population Tubulin-Different-Phenotype (%)” value [3] was 41%, the “Total Cell Count” value [3] was 446 and the “Population Apoptotic (%)” value [4] was 55%. The “Population Fragmented Nuclei (%)” value [4] was 6%, the “Population Healthy Nuclei (%)” value [4] was 82% and the “Population Hoechst High Intensity Objects (%)” value [4] was 4%. For the same compound, the “Population Mitochondria Different-Phenotype (%)” value [4] was 76%, the “Population Mitotic Cells (%)” value [4] was 44% and the “Population Normal (%)” value [4] was 95%. For the same compound, the “Population Pyknosed Nuclei (%)” value [4] was 11%, the “Total Cell Count” value [4] was 387 and the “Population Apoptotic (%)” value [5] was 28%. The “Population Fragmented Nuclei (%)” value [5] was 10%, the “Population Healthy Nuclei (%)” value [5] was 76% and the “Population Hoechst High Intensity Objects (%)” value [5] was 3%. The “Population Membrane Permeable-Phenotype (%)” value [5] was 0%, the “Population Mitochondria Different-Phenotype (%)” value [5] was 26% and the “Population Mitotic Cells (%)” value [5] was 71%. The “Population Normal (%)” value [5] was 96%, the “Population Pyknosed Nuclei (%)” value [5] was 12% and the “Population Tubulin-Different-Phenotype (%)” value [5] was 24%. For the same compound, the “Total Cell Count” value [5] was 558, the “Population Apoptotic (%)” value [6] was 35% and the “Population Fragmented Nuclei (%)” value [6] was 9%. The “Population Healthy Nuclei (%)” value [6] was 80%, the “Population Hoechst High Intensity Objects (%)” value [6] was 2% and the “Population Membrane Permeable-Phenotype (%)” value [6] was 1%. The “Population Mitochondria Different-Phenotype (%)” value [6] was 29%, the “Population Mitotic Cells (%)” value [6] was 64% and the “Population Normal (%)” value [6] was 97%. The “Population Pyknosed Nuclei (%)” value [6] was 9%, the “Population Tubulin-Different-Phenotype (%)” value [6] was 14% and the “Total Cell Count” value [6] was 425. For the same compound, the “Population Apoptotic (%)” value [7] was 39%, the “Population Fragmented Nuclei (%)” value [7] was 12% and the “Population Healthy Nuclei (%)” value [7] was 74%. The “Population Hoechst High Intensity Objects (%)” value [7] was 7%, the “Population Membrane Permeable-Phenotype (%)” value [7] was 0% and the “Population Mitochondria Different-Phenotype (%)” value [7] was 50%. For the same compound, the “Population Mitotic Cells (%)” value [7] was 60%, the “Population Normal (%)” value [7] was 92% and the “Population Pyknosed Nuclei (%)” value [7] was 12%. The “Population Tubulin-Different-Phenotype (%)” value [7] was 38%, the “Total Cell Count” value [7] was 583 and the “Population Apoptotic (%)” value [8] was 51%. For the same compound, the “Population Fragmented Nuclei (%)” value [8] was 6%, the “Population Healthy Nuclei (%)” value [8] was 81% and the “Population Hoechst High Intensity Objects (%)” value [8] was 3%. For the same compound, the “Population Mitochondria Different-Phenotype (%)” value [8] was 63%, the “Population Mitotic Cells (%)” value [8] was 48% and the “Population Normal (%)” value [8] was 96%. The “Population Pyknosed Nuclei (%)” value [8] was 11%, the “Population Tubulin-Different-Phenotype (%)” value [8] was 34% and the “Total Cell Count” value [8] was 502. For the same compound, the “Population Apoptotic (%)” value [9] was 17%, the “Population Fragmented Nuclei (%)” value [9] was 13% and the “Population Healthy Nuclei (%)” value [9] was 79%. For the same compound, the “Population Hoechst High Intensity Objects (%)” value [9] was 2%, the “Population Membrane Permeable-Phenotype (%)” value [9] was 0% and the “Population Mitochondria Different-Phenotype (%)” value [9] was 15%. The “Population Mitotic Cells (%)” value [9] was 82%, the “Population Normal (%)” value [9] was 97% and the “Population Pyknosed Nuclei (%)” value [9] was 6%. The “Population Tubulin-Different-Phenotype (%)” value [9] was 12%, the “Total Cell Count” value [9] was 872 and the “Population Apoptotic (%)” value [10] was 38%. The “Population Fragmented Nuclei (%)” value [10] was 9%, the “Population Healthy Nuclei (%)” value [10] was 82% and the “Population Hoechst High Intensity Objects (%)” value [10] was 1%. For the same compound, the “Population Membrane Permeable-Phenotype (%)” value [10] was 1%, the “Population Mitochondria Different-Phenotype (%)” value [10] was 20% and the “Population Mitotic Cells (%)” value [10] was 61%. For the same compound, the “Population Normal (%)” value [10] was 98%, the “Population Pyknosed Nuclei (%)” value [10] was 7% and the “Population Tubulin-Different-Phenotype (%)” value [10] was 9%. The “Total Cell Count” value [10] was 657, the “Population Apoptotic (%)” value [11] was 35% and the “Population Fragmented Nuclei (%)” value [11] was 14%. The “Population Healthy Nuclei (%)” value [11] was 76%, the “Population Hoechst High Intensity Objects (%)” value [11] was 6% and the “Population Membrane Permeable-Phenotype (%)” value [11] was 0%. For the same compound, the “Population Mitochondria Different-Phenotype (%)” value [11] was 41%, the “Population Mitotic Cells (%)” value [11] was 64% and the “Population Normal (%)” value [11] was 93%. The “Population Pyknosed Nuclei (%)” value [11] was 8%, the “Population Tubulin-Different-Phenotype (%)” value [11] was 23% and the “Total Cell Count” value [11] was 776. For the same compound, the “Population Apoptotic (%)” value [12] was 26%, the “Population Fragmented Nuclei (%)” value [12] was 13% and the “Population Healthy Nuclei (%)” value [12] was 80%. For the same compound, the “Population Hoechst High Intensity Objects (%)” value [12] was 5%, the “Population Mitochondria Different-Phenotype (%)” value [12] was 37% and the “Population Mitotic Cells (%)” value [12] was 73%. The “Population Normal (%)” value [12] was 94%, the “Population Pyknosed Nuclei (%)” value [12] was 6% and the “Population Tubulin-Different-Phenotype (%)” value [12] was 20%. For the same compound, the “Total Cell Count” value [12] was 733.

Reference: ChEMBL document CHEMBL5058577, “EUbOPEN Chemogenomics Library 2 (Multiplex)” (2022)
